Experimental data as given in article PMC4303305 (Biochemistry, 2014).
Where two headings read alike, the source gives them in different places.

Columns and labels:
[1] = cited from earlier work
[2] = Stopped-flow kinetics of release of NO from the nitrophorins; type: binding, Rhodnius prolixus
Outline: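 Stopped-flow measurement of NO release from NO-bound nitrophorins with native or M0-bearing N-termini. Dissociation Kd obtained at pH 5.0 and 7.5 in dilute solution, 5–10 μM protein in 100 mM sodium phosphate buffer.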

[3] = Size-exclusion FPLC retention of nitrophorins, mutants and ligand complexes; type: physicochemical, Rhodnius prolixus; conditions: under any conditions / at any pH
Outline: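 Analytical run on Superdex75 at 4 °C in 100 mM sodium acetate, NaCl added to 220 mM total ionic strength. Protein at 1 mM was run at pH 5.0, 5.25, 5.5 and 5.75. Separately, protein from 1 to 0.025 mM was run at pH 5.0. Elution position compared with molecular weight standards.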

factor by which having M0 present increased the Kd for the loss of NO ([2]; pH 5.0)	factor by which having M0 present increased the Kd for the loss of NO ([2]; pH 7.5)	Substance	NO Kd (NO dissociation) ([1]; pH 5.0, ref 29)	NO Kd (NO dissociation) ([1]; pH 7.5)	dimer formation [3]	NO Kd (NO dissociation) ([1]; column pH 7.5, measured at pH 8.0 rather than pH 7.5 (footnote a))	NO Kd (NO dissociation) ([1]; pH 5.0, ref 17)
–	–	NP2(D1A): D1A mutant of NP2, no M0 present	0.015 ± 0.005 s^–1	0.089 ± 0.002 s^–1	–	–	–
1.6	1.7	NP2: nitrophorin 2 of Rhodnius prolixus; in b68 named without construct	–	–	–	–	–
–	–	(M0)NP2: recombinant NP2 retaining M0 (N-terminus MDCST...)	0.049 ± 0.002 s^–1	0.161 ± 0.005 s^–1	do not form dimers	0.12 ± 0.01 ^a s^–1	0.05 ± 0.01 s^–1
